pIC50: −log10 of the molar value.
Legend:
[1] = Compound was tested for in vitro antitumor activity, using SCC25 human head and neck squamous carcinoma cells; type: functional; details: SCC-25
Method in brief: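 Clonogenic assay: SCC25 cells exposed to graded drug concentrations for 72 h at 37 °C, 5% CO2, in DMEM with 10% FBS and hydrocortisone ([…]). Then replated as single cells at drug-dependent densities and grown in drug-free medium 10-14 days. Colonies stained with crystal violet; only colonies of ≥50 cells scored. IC50 is mean ± SD of ≥3 assays on different days.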

RPMI-8226 = test: Compound was evaluated for in vitro activity against RPMI-8226 leukemia cell lines (Human tumor cells ); type: functional, cell-based
Method in brief: (§1)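 NCI Developmental Therapeutics Program human tumor cell panel; drug exposure in 96-well plates for the last 48 h of a 72-h incubation, then cells stained for total protein with sulforhodamine B per the standard NCI protocol. Data supplied by NCI.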

TK-10 = test: Compound was evaluated for in vitro activity against TK-10 kidney cell lines (Human tumor cells ); type: functional, cell-based; method in brief: as §1
M14 = test: Compound was evaluated for in vitro activity against M14 Melanoma cell lines (Human tumor cells ); type: functional, cell-based; method in brief: as §1
IGROV-1 = test: Compound was evaluated for in vitro activity against IGROV1 Ovary cell lines (Human tumor cells ); type: functional, cell-based; method in brief: as §1
U-251 = test: Compound was evaluated for in vitro activity against U251 CNS cell lines (Human tumor cells ); type: functional, cell-based; method in brief: as §1
NCI-H522 = test: Compound was evaluated for in vitro activity against NCI-H522 lung cancer cell lines (Human tumor cells ); type: functional, cell-based; method in brief: as §1
CCRF-CEM = test: Compound was evaluated for in vitro activity against CCRF-CEM leukemia cell lines (Human tumor cells ); type: functional, cell-based; method in brief: as §1
DU-145 = test: Compound was evaluated for in vitro activity against DU-145 prostate cell lines (Human tumor cells ); type: functional, cell-based; method in brief: as §1
HOP-92 = test: Compound was evaluated for in vitro activity against HOP-92 lung cancer cell lines (Human tumor cells ); type: functional, cell-based; method in brief: as §1
MOLT-4 = test: Compound was evaluated for in vitro activity against MOLT-4 leukemia cell lines (Human tumor cells ); type: functional, cell-based; method in brief: as §1
Malme-3M = test: Compound was evaluated for in vitro activity against MALME-3M Melanoma cell lines (Human tumor cells ); type: functional, cell-based; method in brief: as §1
SK-MEL-2 = test: Compound was evaluated for in vitro activity against SK-MEL-2 Melanoma cell lines (Human tumor cells ); type: functional, cell-based; method in brief: as §1
UACC-257 = test: Compound was evaluated for in vitro activity against UACC-257 Melanoma cell lines (Human tumor cells ); type: functional, cell-based; method in brief: as §1
HCC 2998 = test: Compound was evaluated for in vitro activity against HCC2998 Colon cell lines (Human tumor cells ); type: functional, cell-based; method in brief: as §1
EKVX = test: Compound was evaluated for in vitro activity against EKVX lung cancer cell lines (Human tumor cells ); type: functional, cell-based; method in brief: as §1
K562 = test: Compound was evaluated for in vitro activity against K562 leukemia cell lines (Human tumor cells ); type: functional, cell-based; method in brief: as §1
OVCAR-5 = test: Compound was evaluated for in vitro activity against OVCAR-5 Ovary cell lines (Human tumor cells ); type: functional, cell-based; method in brief: as §1
PC-3 = test: Compound was evaluated for in vitro activity against PC-3 prostate cell lines (Human tumor cells ); type: functional, cell-based; method in brief: as §1
SR = test: Compound was evaluated for in vitro activity against SR leukemia cell lines (Human tumor cells ); type: functional, cell-based; method in brief: as §1
MDA-MB-435 = test: Compound was evaluated for in vitro activity against MDA-MB-435 breast cancer cell lines (Human tumor cells ); type: functional, cell-based; method in brief: as §1
KM12 = test: Compound was evaluated for in vitro activity against KM-12 Colon cell lines (Human tumor cells ); type: functional, cell-based; method in brief: as §1
BT-549 = test: Compound was evaluated for in vitro activity against BT-549 breast cancer cell lines (Human tumor cells ); type: functional, cell-based; method in brief: as §1
SF-295 = test: Compound was evaluated for in vitro activity against SF-295 CNS cell lines (Human tumor cells ); type: functional, cell-based; method in brief: as §1
T47D = test: Compound was evaluated for in vitro activity against T-47D breast cancer cell lines (Human tumor cells ); type: functional, cell-based; method in brief: as §1
HL-60 = test: Compound was evaluated for in vitro activity against HL-60(TB) leukemia cell lines (Human tumor cells ); type: functional, cell-based; method in brief: as §1
NCI-H226 = test: Compound was evaluated for in vitro activity against NCI-H226 lung cancer cell lines (Human tumor cells ); type: functional, cell-based; method in brief: as §1
SNB- = test: Compound was evaluated for in vitro activity against […] CNS cell lines (Human tumor cells ); type: functional, cell-based; method in brief: as §1
SK-MEL-28 = test: Compound was evaluated for in vitro activity against SK-MEL28 Melanoma cell lines (Human tumor cells ); type: functional, cell-based; method in brief: as §1
A498 = test: Compound was evaluated for in vitro activity against A498 kidney cell lines (Human tumor cells ); type: functional, cell-based; method in brief: as §1
A549 = test: Compound was evaluated for in vitro activity against A549/ATCC lung cancer cell lines (Human tumor cells )
COLO 205 = test: Compound was evaluated for in vitro activity against COLO 205 Colon cell lines (Human tumor cells ); type: functional, cell-based
Method in brief: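 Total protein then stained with sulforhodamine B following the standard NCI protocol. Data supplied by the NCI Developmental Therapeutics Program.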

RXF 393 = test: Compound was evaluated for in vitro activity against RXF-393 kidney cell lines (Human tumor cells ); type: functional, cell-based; method in brief: as §1
OVCAR-4 = test: Compound was evaluated for in vitro activity against OVCAR-4 Ovary cell lines (Human tumor cells ); type: functional, cell-based; method in brief: as §1
Hs-578T = test: Compound was evaluated for in vitro activity against Hs 578.T breast cancer cell lines (Human tumor cells ); type: functional, cell-based; method in brief: as §1

Nc1nc(N)c2cc(CNc3ccc(C(=O)NC(CCCNC(=O)c4ccccc4C(=O)O)C(=O)O)cc3)ccc2n1 (stereo unspecified)
pIC50 [1]: 9.21

CN(Cc1cnc2nc(N)nc(N)c2n1)c1ccc(C(=O)N[C@@H](CCC(=O)O)C(=O)O)cc1 [METHOTREXATE]
pIC50 (RPMI-8226): 7.48 | pIC50 (TK-10): < 6.00 | pIC50 (M14): 7.49 | pIC50 (IGROV-1): 7.19 | pIC50 (U-251): 7.20 | pIC50 (NCI-H522): 6.35 | pIC50 (CCRF-CEM): 7.54 | pIC50 (DU-145): 7.35 | pIC50 (HOP-92): < 6.00 | pIC50 [1]: 7.82 | pIC50 (MOLT-4): 7.55 | pIC50 (Malme-3M): < 6.00 | pIC50 (SK-MEL-2): < 6.00 | pIC50 (UACC-257): 6.10 | pIC50 (HCC 2998): 6.96 | pIC50 (EKVX): < 6.00 | pIC50 (K562): 7.59 | pIC50 (OVCAR-5): 6.01 | pIC50 (PC-3): 7.57 | pIC50 (SR): 7.48 | pIC50 (MDA-MB-435): < 6.00 | pIC50 (KM12): 7.48 | pIC50 (BT-549): < 6.00 | pIC50 (SF-295): 7.44 | pIC50 (T47D): < 6.00 | pIC50 (HL-60): 7.41 | pIC50 (NCI-H226): < 6.00 | pIC50 (SNB-): < 6.00 | pIC50 (SK-MEL-28): < 6.00 | pIC50 (A498): < 6.00 | pIC50 (A549): 7.48 | pIC50 (COLO 205): 6.06 | pIC50 (RXF 393): < 6.00 | pIC50 (OVCAR-4): < 6.00 | pIC50 (Hs-578T): < 6.00
